M1 antag: M1 muscarinic receptor (rat) antagonism. P08482. CHO-M1 cells, Fluo-4 calcium, ACh EC80 antagonist mode; hits give low values. B-score at 10 µM. 3.4% of 64,000 active. AID 628;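 active means calcium fluorescence response, raw or row-and-column corrected B-score, differing from the plate sample mean either way at a set confidence level, mostly lower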
Target sequence (P08482 whole entry, looked up): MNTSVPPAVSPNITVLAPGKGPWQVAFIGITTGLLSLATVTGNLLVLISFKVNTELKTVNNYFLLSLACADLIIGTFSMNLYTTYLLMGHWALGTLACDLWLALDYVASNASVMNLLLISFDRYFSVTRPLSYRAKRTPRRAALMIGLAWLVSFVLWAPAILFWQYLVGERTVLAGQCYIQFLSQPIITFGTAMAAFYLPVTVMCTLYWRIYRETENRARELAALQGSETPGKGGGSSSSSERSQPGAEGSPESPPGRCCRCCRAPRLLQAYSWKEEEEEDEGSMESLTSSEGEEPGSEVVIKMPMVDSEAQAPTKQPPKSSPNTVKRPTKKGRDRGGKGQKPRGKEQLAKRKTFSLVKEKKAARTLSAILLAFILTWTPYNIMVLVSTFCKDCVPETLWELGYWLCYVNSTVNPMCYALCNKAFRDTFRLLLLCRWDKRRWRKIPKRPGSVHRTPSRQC
M1 agonist: agonists of M1 muscarinic receptor; CHO-M1 cells, Fluo-4 calcium fluorescence, agonist mode; hits give high values; B-score at 10 µM; AID 626; 3% of 64,000 active;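 active means fluorescence rise, raw or as B-score row- and column-corrected plate score, outside the 99.7% band of its plate's samples, either direction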
HEK293 NFkB inh: inhibitors of the PMA/ionomycin-induced NF-kB reporter in HEK293 cells. 0.21% of 62,000 active. inhibition, % at 3 µM. AID 465. HEK-293 NF-kB luciferase reporter, luminescence;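 active means inhibition above the mean of all tested compounds plus 3 SD, cut at about 40% in these data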
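System – HEK-293 cells with stable firefly luciferase reporter driven by four HIV NF-kB elements · Doses – one dose, 3 µM · Schedule – 1 h compound pre-incubation, 16 h PMA/ionomycin at 37 °C · Technique – luminescence from luciferase substrate reagent · Measure – percent inhibition normalized per plate to DMSO and reference-inhibitor controls · Replicates – tested once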
D1 mod: allosterically modulates the human D1 dopamine receptor | P21728 | HEK293 D1, CRE-luciferase, dopamine EC30 potentiation; actives deviate in either direction | B-score at 10 µM | 5.9% of 58,000 active;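 active means luminescence count or its row- and column-corrected plate score outside the 99.7% band of the plate's sample wells, on either side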
Jurkat tox 60K: reduces viability or proliferation of Jurkat cells | Jurkat E6.1 viability, ATP luminescence, 48 h | inhibition, % at 4 µM | 1.2% of 56,000 active | AID 463;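 active means inhibition above the mean inhibition of all tested compounds plus 3 SD, cut at about 28% in these data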
mHtt clearance: compounds clearing mutant huntingtin protein | inhibition, % at 1.5 µM | AID 853 | HeLa Exon1htt(103Q)mCFP, aggregate imaging; zero = plate's median compound well | 0.42% of 47,000 active;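 active means inhibition of aggregate fluorescence above about 70%, also judged a hit by eye on the cell image, limit read from the data, passing the limit was not always enough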;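 further: cells exposed to compound for three days before fixation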
M1 antag confirm: confirmation of rat M1 muscarinic receptor antagonists. shares compounds with M1 antag. CHO-M1 cells, Fluo-4 calcium, ACh EC80 antagonism; hits give low values. calcium response (max-min fluorescence) at 10 µM. 43% of 1,700 active. AID 677;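 active means calcium response below the same-plate mean of wells given acetylcholine alone at its 80%-effect dose, minus 3 SD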
mGluR4 antag: selectivity test for M1 antagonists: human mGluR4 receptor; shares compounds with M1 antag; CHO-mGluR4 calcium flux, Fluo-4 fluorescence, glutamate EC80; hits give low values; fluorescence response (max-min) at 10 µM; 0.9% of 1,700 active; AID 678;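 active means fluorescence response below the plate's average for near-maximal glutamate wells, less 3 SD of those wells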;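 further: raw unnormalized fluorescence span taken in the window right after glutamate addition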
Large screens that a line does not name were inactive (follow-up assays come after a bar, where shown). Most compounds without a hit are left out; they make up all but 9.5% or so of the library.

Cc1[nH]nc2c1C(c1cn[nH]c1-c1ccc(F)cc1)C(C#N)=C(N)O2 (stereo unspecified)	none
Cn1c(-c2ccc3c(c2)OCO3)cnc1NCc1ccc(Cl)cc1	M1 antag -6.6, D1 mod -4.3 | M1 antag confirm 358 | mGluR4 antag inactive
CCOC(=O)c1ccc(Oc2c(C)oc3c(CN4CCN(C)CC4)c(O)ccc3c2=O)cc1	M1 antag -4.39 (no result: D1 mod) | M1 antag confirm 405 | mGluR4 antag inactive
Cc1onc(-c2ccccc2Cl)c1C(=O)Nc1ccc(-n2nncc2-c2ccco2)cc1	M1 antag -1.9 (no result: D1 mod, Jurkat tox 60K, mHtt clearance) | M1 antag confirm 379 | mGluR4 antag inactive
CCCCNC(=O)C1CC(c2c(Cl)cccc2Cl)=NO1 (stereo unspecified)	none (no result: M1 antag, M1 agonist, HEK293 NFkB inh, D1 mod, Jurkat tox 60K)
CCc1ccc2nc(NC3=NCN(CCCN4CCOCC4)CN3)nc(C)c2c1	M1 antag -3.74 (no result: mHtt clearance) | M1 antag confirm 344 | mGluR4 antag inactive
COc1ccc(-c2nnn(CC(=O)N(C3CCCCC3)C(C)C(=O)NC3CCCC3)n2)cc1OC (stereo unspecified)	none
O=C(COc1ccc2ccccc2c1CN1CCOCC1)N1CCc2ccccc21	M1 antag -2.1 (no result: mHtt clearance) | M1 antag confirm 336 | mGluR4 antag inactive
CSc1nnc2c(n1)OC(c1cccn1C)N(C(C)=O)c1ccccc1-2 (stereo unspecified)	M1 antag -5.7 (no result: mHtt clearance) | M1 antag confirm 158 | mGluR4 antag inactive
O=S(=O)(NCCc1ccccn1)c1ccc(F)c(F)c1	none (no result: mHtt clearance)
O=C(NCCCN1CCOCC1)NC12CC3CC(CC(C3)C1)C2	none (no result: mHtt clearance)
N#CCSc1nc2scc(-c3cccs3)c2c(=O)n1CCc1ccccc1	M1 antag -3.3 (no result: mHtt clearance) | M1 antag confirm inactive | mGluR4 antag inactive
Cc1cc(=O)[nH]c(SCC(=O)N2CCCCCC2)n1	none (no result: mHtt clearance)
CCOC(=O)N1CCN(c2ccc3nnnn3n2)CC1	none
CC(C)(C)c1cc(C(=O)NCc2ccccc2)ccn1	M1 antag -4.2 | M1 antag confirm inactive | mGluR4 antag inactive
COc1ccc(N2CCN(Cc3nc4c(c(=O)n(C)c(=O)n4C)n3Cc3ccccc3C)CC2)cc1	none (no result: mHtt clearance)
CCN(CCCNC(=O)c1c(C)cc(=O)oc1C)c1ccccc1	M1 antag -3.9 (no result: Jurkat tox 60K, mHtt clearance) | M1 antag confirm inactive | mGluR4 antag inactive
COC(=O)\C(C(C)=O)=C(/C=C/C=C/N(C)C)N(C)C	M1 antag -2.4 (no result: mHtt clearance) | M1 antag confirm inactive | mGluR4 antag inactive
O=C1c2cccnc2C(=O)N1CO	M1 antag -2.4 (no result: D1 mod) | M1 antag confirm inactive | mGluR4 antag inactive
Cc1ccc2nc(NC3=NCN(Cc4ccco4)CN3)nc(C)c2c1	M1 antag -2.89 (no result: mHtt clearance) | M1 antag confirm inactive | mGluR4 antag inactive
CCOC(=O)/C(N=O)=C(\O)C1CCN(C(=O)OCC)CC1	none
COc1ccc(S(=O)(=O)N(C)c2ccc(OCC(=O)Nc3cc(C)on3)cc2)cc1	M1 antag -2.8 | M1 antag confirm inactive | mGluR4 antag inactive
CCOc1ccc(Nc2nc(Cc3nnc(SCC(=O)NCC4CCCO4)n3C)cs2)cc1 (stereo unspecified)	none (no result: D1 mod)
Cc1ccc(SCc2nc(-c3ccccc3)no2)cc1	none
Cc1ccc(S(=O)(=O)N2CCN(C(=O)CSc3nnc(-c4ccco4)o3)CC2)cc1	M1 antag -2.99 (no result: mHtt clearance) | M1 antag confirm inactive | mGluR4 antag inactive
CC1CCc2sc3c(c2C1)c1ncnn1c(=O)n3CC(=O)c1ccc(Br)cc1 (stereo unspecified)	none
O=C(c1ccc(Cn2cc(Br)cn2)o1)n1cccn1	none (no result: mHtt clearance)
O=C1CSC(c2ccccc2F)N1CCN1CCCCC1 (stereo unspecified)	M1 antag -2.8 | M1 antag confirm 481 | mGluR4 antag inactive
Cn1c(N2CCN(c3ccccn3)CC2)nc2c1c(=O)n(Cc1ccc(Cl)cc1)c(=O)n2C	M1 antag -2.2 (no result: HEK293 NFkB inh, D1 mod, Jurkat tox 60K, mHtt clearance) | M1 antag confirm inactive | mGluR4 antag inactive

From PubChem BioAssay
